Laboratory results as given in ChEMBL document CHEMBL1811811, “Characterization of anticancer properties of 2,6-diisopropylphenol-docosahexaenoate and analogues in breast cancer cells” (Bioorg Med Chem, 2010).
The source made the active and inactive calls. The calls are words filed in the database; no cut-off is given here.

Key:
MDA-MB-231 [1] = assay: Induction of apoptosis in human MDA-MB-231 cells assessed as necrotic cells at 1 uM after 24 hrs by annexin V/propidium iodide staining based FACS flow cytometry (reference value: 9.2 +/- 0.8 %); format: functional
MDA-MB-231 [2] = assay: Cytotoxicity against human MDA-MB-231 cells at 10 uM after 48 hrs by WST1 assay; format: functional, cell-based
Summary of the method: (§1)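 Cells seeded at 5000/well, grown overnight (18 h) in DMEM complete medium, then switched to DMEM with 2% FBS plus treatment for 48 h at 37 °C, 5% CO2; ethanol vehicle control. WST-1 read at day 0 (baseline, X) and end; growth normalized as (Y−X)/X×100, 100 to 0 = growth inhibition, 0 to −100 = cell death. Mean ± SD, at least four experiments.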

MDA-MB-231 [3] = assay: Induction of apoptosis in human MDA-MB-231 cells assessed as viable cells at 10 uM after 24 hrs by annexin V/propidium iodide staining based FACS flow cytometry (reference value: 89 +/- 1 %); format: functional; settings: MDA-MB-231, 24 h, read-out: Activity
MDA-MB-361 [4] = assay: Cytotoxicity against human MDA-MB-361 cells at 25 uM after 48 hrs by WST1 assay; format: functional, cell-based; summary of the method: as §1
MDA-MB-231 [5] = assay: Induction of apoptosis in human MDA-MB-231 cells assessed as apoptotic cells at 1 uM after 24 hrs by annexin V/propidium iodide staining based FACS flow cytometry (reference value: 1.8 +/- 0.3 %); format: functional
MCF7 [6] = assay: Growth inhibition of human MCF7 cells at 25 uM after 48 hrs by WST1 assay; format: functional, cell-based; summary of the method: as §1
AU565 [7] = assay: Cytotoxicity against human AU565 cells at 25 uM after 48 hrs by WST1 assay; format: functional, cell-based; summary of the method: as §1
MDA-MB-231 [8] = assay: Induction of apoptosis in human MDA-MB-231 cells assessed as apoptotic cells at 10 uM after 24 hrs by annexin V/propidium iodide staining based FACS flow cytometry (reference value: 1.8 +/- 0.3 %); format: functional
Serum [9] = assay: Stability in mouse serum at 1 mM incubated for 2 hrs at 37 degC by HPLC; settings: 1000 µM
MDA-MB-361 [10] = assay: Growth inhibition of human MDA-MB-361 cells at 25 uM after 48 hrs by WST1 assay; format: functional, cell-based; summary of the method: as §1
HMEC [11] = assay: Cytotoxicity against human HMEC cells at 25 uM after 48 hrs by WST1 assay; format: cell-based; summary of the method: as §1
MDA-MB-231 [12] = assay: Induction of apoptosis in human MDA-MB-231 cells assessed as necrotic cells at 10 uM after 24 hrs by annexin V/propidium iodide staining based FACS flow cytometry (reference value: 9.2 +/- 0.8 %); format: functional
MDA-MB-231 [13] = assay: Induction of apoptosis in human MDA-MB-231 cells assessed as viable cells at 1 uM after 24 hrs by annexin V/propidium iodide staining based FACS flow cytometry (reference value: 89 +/- 1 %); format: functional; settings: MDA-MB-231, 24 h, read-out: Activity
MDA-MB-231 [14] = assay: Total growth inhibition of human MDA-MB-231 cells after 48 hrs by WST1 assay; format: functional; summary of the method: as §1
AU565 [15] = assay: Growth inhibition of human AU565 cells at 25 uM after 48 hrs by WST1 assay; format: functional, cell-based; summary of the method: as §1
HMEC [16] = assay: Growth inhibition of human HMEC cells at 25 uM after 48 hrs by WST1 assay; format: cell-based; summary of the method: as §1
MDA-MB-231 [17] = assay: Growth inhibition of human MDA-MB-231 cells after 48 hrs by WST1 assay; format: functional, cell-based; summary of the method: as §1
MCF7 [18] = assay: Cytotoxicity against human MCF7 cells at 25 uM after 48 hrs by WST1 assay; format: functional, cell-based; summary of the method: as §1
Serum [19] = assay: Stability in human serum at 1 mM incubated for 2 hrs at 37 degC by HPLC; settings: 1000 µM
[20] = biological target: T1, Histone deacetylase (Homo sapiens) (UniProt Q13547+O15379+Q9UBN7+Q92769+Q9UQL6+Q8WUI4+Q9BY41+Q96DB2+P56524+Q9UKV0+Q969S8); assay: Inhibition of HDAC in human MDA-MB-231 cells after 2 hrs; format: cell-based
Summary of the method: (§2)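 Cells exposed 2 h at 37 °C to varying concentrations in DMEM/2% FBS, washed, trypsinized, adjusted to 2×10^6 cells/mL in PBS with 0.1% Triton X-100, and sonicated on ice. Total HDAC activity measured with a fluorometric kit; trichostatin A used as maximum inhibition to correct non-specific signal. Expressed as % of total HDAC activity versus vehicle.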

[21] = biological target: T1, Histone deacetylase (Homo sapiens); assay: Inhibition of HDAC in human MDA-MB-231 cells at 10 to 25 uM after 2 hrs relative to control; format: cell-based; summary of the method: as §2
MDA-MB-231 [22] = assay: Growth inhibition of human MDA-MB-231 cells at 25 uM after 48 hrs by WST1 assay; format: functional, cell-based; summary of the method: as §1
[23] = biological target: T1, Histone deacetylase (Homo sapiens); assay: Inhibition of HDAC in human MDA-MB-231 cells up to 25 uM after 2 hrs relative to control; format: cell-based
Summary of the method: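 MDA-MB-231 cells treated 2 h at 37 °C in DMEM with 2% FBS with varying concentrations; rinsed in PBS, trypsinized, normalized to 2×10^6 cells/mL in PBS with 0.1% Triton X-100, sonicated on ice. Total (non-specific) HDAC activity measured with a fluorometric kit; trichostatin A used for maximum inhibition to correct non-specific readings. Expressed as % of total HDAC activity versus vehicle.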

[24] = Homo sapiens, MDA-MB-231, 48 h, read-out: IC50

Row | Structure (SMILES) | Activity (MDA-MB-231 [1]) | viability at 10 µM (MDA-MB-231 [3]) | Activity (MDA-MB-361 [4]) | Activity (MDA-MB-231 [5]) | growth inhibition (GI) (MCF7 [6]) | Activity (AU565 [7]) | Activity (MDA-MB-231 [8]) | growth inhibition (GI) (MDA-MB-361 [10]) | Activity (HMEC [11]) | Activity (MDA-MB-231 [12]) | viability at 1 µM (MDA-MB-231 [13]) | TGI (MDA-MB-231 [14]; MDA-MB-231, 48 h) | growth inhibition (GI) (AU565 [15]) | Activity (HMEC [16]) | growth inhibition (GI) (MDA-MB-231 [17]) | IC50 (MDA-MB-231 [17]; [24]) | Activity (MCF7 [18]) | further results
1 | CC/C=C\C/C=C\C/C=C\C/C=C\C/C=C\C/C=C\CCC(=O)Oc1ccccc1C(C)C | 8.6% | 36.2% | Active | 1.8% | Active | Active | 26.4% | Active | Non-toxic | 37.5% | 89.6% | 12.1 µM | Active | Non-toxic | Dose-dependent effect | 8.2 µM | Active | Activity (MDA-MB-231 [2]): Active; Stability (Serum [9]): Stable; Stability (Serum [19]): Stable
2 | CC/C=C\C/C=C\C/C=C\C/C=C\C/C=C\C/C=C\CCC(=O)Oc1ccccc1 | – | – | – | – | – | – | – | – | – | – | – | > 25 µM | – | – | inactive | > 25 µM | – | –
3 | CC(C)c1ccccc1O | 4.9% | 88.8% | inactive | 1.5% | inactive | inactive | 2.2% | inactive | Non-toxic | 9% | 93.7% | – | inactive | Non-toxic | – | – | inactive | –
4 | CC/C=C\C/C=C\C/C=C\C/C=C\C/C=C\C/C=C\CCC(=O)Oc1c(C(C)C)cccc1C(C)C | 7.7% | 37.4% | Active | 1.8% | Active | Active | 22.2% | Active | Non-toxic | 40.4% | 90.5% | 4.2 µM | Active | Non-toxic | Dose-dependent effect | 2.9 µM | Active | Activity (MDA-MB-231 [2]): Active; Stability (Serum [9]): Stable; inhibition [20]: Dose-dependent effect; inhibition [21]: 30%; Stability (Serum [19]): Stable
5 | CC/C=C\C/C=C\C/C=C\C/C=C\C/C=C\C/C=C\CCC(=O)Nc1c(C(C)C)cccc1C(C)C | – | – | – | – | – | – | – | – | – | – | – | 5.5 µM | – | – | – | 3.7 µM | – | –
6 | CC/C=C\C/C=C\C/C=C\C/C=C\C/C=C\C/C=C\CCC(=O)Oc1ccccc1C1CCCCC1 | – | – | – | – | – | – | – | – | – | – | – | 18.7 µM | – | – | Dose-dependent effect | 8.4 µM | – | –
7 | CC/C=C\C/C=C\C/C=C\C/C=C\C/C=C\C/C=C\CCC(=O)O [DOCONEXENT] | 7.6% | 87.6% | – | 2.1% | – | – | 1.8% | – | – | 10.7% | 90.3% | – | – | – | Dose-dependent effect | – | – | growth inhibition (GI) (MDA-MB-231 [22]): inactive; Stability (Serum [9]): Stable; Stability (Serum [19]): Stable; inhibition [23]: inactive
8 | CC(C)c1cccc(C(C)C)c1O [PROPOFOL] | 7.1% | 88.2% | inactive | 2% | inactive | inactive | 2.4% | inactive | Non-toxic | 9.4% | 90.9% | – | inactive | Non-toxic | – | – | inactive | inhibition [23]: inactive
9 | CC/C=C\C/C=C\C/C=C\C/C=C\C/C=C\C/C=C\CCC(=O)Nc1ccccc1C(C)C | – | – | – | – | – | – | – | – | – | – | – | 8.5 µM | – | – | – | 6.5 µM | – | –
10 | CC/C=C\C/C=C\C/C=C\C/C=C\C/C=C\C/C=C\CCC(=O)Nc1ccccc1 | – | – | – | – | – | – | – | – | – | – | – | – | – | – | – | – | – | TGI (MDA-MB-231 [14]): inactive; IC50 (MDA-MB-231 [17]; mda-mb-231): Not Active
11 | CC/C=C\C/C=C\C/C=C\C/C=C\C/C=C\C/C=C\CCC(=O)Oc1ccc(C(C)C)cc1C(C)C | – | – | – | – | – | – | – | – | – | – | – | 12.6 µM | – | – | Dose-dependent effect | 7.3 µM | – | –
12 | Oc1ccccc1C1CCCCC1 | – | – | – | – | – | – | – | – | – | – | – | – | – | – | – | – | – | growth inhibition (GI) (MDA-MB-231 [22]): Active
